Published values collected from several papers.
Compare with care: the assays were run in different laboratories.
ABL1 F317L: Tyrosine-protein kinase ABL1 (ABL1, Homo sapiens, UniProt P00519, F317L)

COc1ccc2oc(-c3ccc4nc(N)oc4c3)c/c(=N\c3ccccc3NC(=O)CCN)c2c1  remaining binding (Tyrosine-protein kinase ABL1 (ABL1, Homo sapiens, UniProt P00519); binding; 1 µM): 102%
CO[C@@H]1[C@H](N(C)C(=O)c2ccccc2)C[C@H]2O[C@]1(C)n1c3ccccc3c3c4c(c5c6ccccc6n2c5c31)C(=O)NC4  inhibition (Tyrosine-protein kinase ABL1, non-phosphorylated (ABL1, Homo sapiens, UniProt P00519, F317I); enzyme activity; inhibitor; 1 µM): 0%
Cc1ccc(NC(=O)c2ccnc(C(F)(F)F)c2)cc1-c1cc(OCCO)nc(N2CCOCC2)c1  remaining binding (ABL1 F317L; binding; 1 µM): 84%
CCCCC(=O)Nc1ccc(-c2ccc3ncn(CCC)c(=O)c3c2)cn1  remaining binding (Tyrosine-protein kinase ABL1, phosphorylated (ABL1, Homo sapiens, UniProt P00519, F317L); binding; competition with immobilised ligand; 0.5 µM): 97%
COc1ccc2[nH]c3c4[nH]c5ccc(OC)cc5c4c4c(c3c2c1)C(=O)NC4=O  remaining binding (ABL1 F317L; binding; 1 µM): 84%
N#Cc1ccc(NC(=O)Nc2ccccc2)cc1  remaining binding (Tyrosine-protein kinase ABL1, phosphorylated (ABL1, Homo sapiens, UniProt P00519, T315I); cell-free assay; competition with immobilised ligand; 25 µM): 100%
CC#CC(=O)N1CCC[C@H]1c1nc(-c2ccc(C(=O)Nc3ccccn3)cc2)c2c(N)nccn12  inhibition (Tyrosine-protein kinase ABL1, phosphorylated (ABL1, Homo sapiens, UniProt P00519, Y253F); enzyme activity; inhibitor; 1 µM): 22%
C1=C/COCc2cc(ccc2OCCN2CCCC2)Nc2nccc(n2)-c2cccc(c2)COC/1  remaining binding (Tyrosine-protein kinase ABL1, phosphorylated (ABL1, Homo sapiens, UniProt P00519); binding; 0.1 µM): 27%
C=CC(=O)N1CCC([C@@H]2CCNc3c(C(N)=O)c(-c4ccc(Oc5ccccc5)cc4)nn32)CC1  inhibition (Tyrosine-protein kinase ABL1, non-phosphorylated (ABL1, Homo sapiens, UniProt P00519, H396P); enzyme activity; inhibitor; 1 µM): 5%
C[C@H]1CC[C@H](n2c3cnccc3c3cnc(Nc4ccc5c(n4)CCN(C(=O)CO)C5)nc32)CC1  remaining binding (Tyrosine-protein kinase ABL1, non-phosphorylated (ABL1, Homo sapiens, UniProt P00519); binding; competition with immobilised ligand; 1 µM): 56%
